A3G deaminase: blocks human APOBEC3G single-stranded DNA deamination. inhibition, % at 20 µM. actives 0.28% (n = 330,000). recombinant A3G, ssDNA deamination FAM/TAMRA fluorescence. AID 493012;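 active = inhibition of at least 40% at 20 µM, with no more than 30% in the related APOBEC3A deaminase screen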
FN deposit inh: fibronectin deposition inhibition | AID 743247 | inhibition, % at 12.6 µM | actives 0.086% (n = 350,000) | AH1F fibroblasts, Alexa488-fibronectin deposition fluorescence, overnight;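 active = mean inhibition across replicates of 30% or more, regardless of how many single replicates reach that level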
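Material: AH1F fibroblasts assembling fluorescent fibronectin matrix; amount: 10000 AH1F cells/well; medium: DMEM, 2% serum; reagent: Alexa488-fibronectin, 24 nM final in well; dosing: single compound dose, delivered by pin transfer; incubation: 1 h adhesion, overnight exposure; detection: fluorescence after three HBSS washes, excitation 485 nm, emission 525 nm; measure: fibronectin deposition inhibition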
ABHD5 PLIN5 PPI: inhibitors of human ABHD5-perilipin-5 interaction; Split G. princeps luciferase complementation, luminescence, 4 h; inhibition, % at 4 µM; actives 0.78% (n = 360,000);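 active = inhibition above the mean inhibition across every tested compound plus 3 SD, cut at about 22% in these data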
Target sequence (Q00G26 whole entry, looked up): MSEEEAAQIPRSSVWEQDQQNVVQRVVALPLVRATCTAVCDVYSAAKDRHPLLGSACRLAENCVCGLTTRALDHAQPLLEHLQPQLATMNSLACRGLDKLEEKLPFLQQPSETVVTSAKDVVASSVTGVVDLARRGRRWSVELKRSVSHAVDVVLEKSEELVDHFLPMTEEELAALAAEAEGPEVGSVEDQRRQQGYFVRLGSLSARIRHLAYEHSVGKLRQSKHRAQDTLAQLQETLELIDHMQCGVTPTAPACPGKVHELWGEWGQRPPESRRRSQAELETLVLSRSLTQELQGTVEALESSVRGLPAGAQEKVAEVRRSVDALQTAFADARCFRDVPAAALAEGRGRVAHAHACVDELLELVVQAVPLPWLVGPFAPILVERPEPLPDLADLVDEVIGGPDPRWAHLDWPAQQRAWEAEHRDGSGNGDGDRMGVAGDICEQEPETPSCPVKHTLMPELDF
Target sequence (Q8WTS1 whole entry, looked up): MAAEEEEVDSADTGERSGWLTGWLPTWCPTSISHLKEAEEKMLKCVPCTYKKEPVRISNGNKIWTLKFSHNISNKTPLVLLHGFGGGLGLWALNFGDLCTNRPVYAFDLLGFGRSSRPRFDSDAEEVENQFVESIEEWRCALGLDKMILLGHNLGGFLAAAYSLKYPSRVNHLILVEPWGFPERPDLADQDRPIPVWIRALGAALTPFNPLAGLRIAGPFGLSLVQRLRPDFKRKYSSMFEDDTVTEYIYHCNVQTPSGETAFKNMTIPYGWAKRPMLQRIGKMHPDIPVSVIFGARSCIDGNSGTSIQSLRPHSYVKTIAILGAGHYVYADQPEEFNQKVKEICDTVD
APOBEC3A inh: human APOBEC3A DNA deaminase inhibition. P31941. recombinant A3A, FAM/TAMRA ssDNA deamination fluorescence. inhibition, % at 20 µM. actives 0.41% (n = 330,000). AID 493011;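 active = at least 40% inhibition at 20 µM here, with at most 30% in a related deaminase screen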
APOBEC3A confirm: APOBEC3A (human) deaminase inhibition, confirmed. shares compounds with APOBEC3A inh. recombinant A3A, ssDNA deaminase UDG fluorescence assay. inhibition, % at 20 µM. actives 63% (n = 1,400). AID 493151;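 active = inhibition reaching a set limit, 80% of the first screen's cutoff, at 20 µM in any replicate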
UDG ctr A3A: counter-screen for APOBEC3A inhibitors: UDG | 1,000 tested, under 10 active | AID 504714 | inhibition, % at 20 µM | shares compounds with APOBEC3A inh | UDG counterscreen, FAM/TAMRA uracil oligo fluorescence; call rule not given here
Large screens that a line does not name were inactive (follow-up assays come after a bar, where shown). This is a sample that favours compounds with a hit; in the whole collection about 1.2% have one here.

CO[C@@H]1CN(C)C(=O)c2cc(NC(=O)NC3CCCC3)ccc2OC[C@H](C)N(CC2CC2)C[C@H]1C	none (no result: A3G deaminase, ABHD5 PLIN5 PPI, APOBEC3A inh)
CC(=O)OCC[n+]1c(C)n(-c2ccccc2)c2ccc(Cl)cc21	APOBEC3A inh 42 (no result: FN deposit inh) | APOBEC3A confirm 84 | UDG ctr A3A inactive
O=C(COC(=O)c1cc2c(s1)CCC2)Nc1ccc(F)cc1	APOBEC3A inh 45 (no result: FN deposit inh) | APOBEC3A confirm 49 | UDG ctr A3A inactive
COc1cc(/C=C/c2cccc[n+]2C)ccc1OCC(=O)Nc1ccccc1	APOBEC3A inh 73.3 | APOBEC3A confirm 79.2 | UDG ctr A3A inactive
CCOC(=O)c1[nH]c2c(c1C)C(=O)CC(c1ccco1)C2 (configuration not stated)	none
COCC(=O)N1C[C@@H](C)[C@H](OC)CN(C)C(=O)c2ccc(NC(=O)c3cnccn3)cc2OC[C@H]1C	none (no result: A3G deaminase, ABHD5 PLIN5 PPI, APOBEC3A inh)
Cn1c(SCC(=O)N2CCOCC2)nnc1-c1ccncc1	none
N#CC1(NC(=O)COc2ccc(S(=O)(=O)N3CCCC3)cc2[N+](=O)[O-])CCCCC1	APOBEC3A inh 51 | APOBEC3A confirm inactive
CC(C)(C)NC(=O)CSc1nc2ccc(NC(=O)CSc3nnc(N)s3)cc2s1	APOBEC3A inh 47.7 | APOBEC3A confirm 68.8 | UDG ctr A3A inactive
Cn1cnc(NCc2ccccc2)c1[N+](=O)[O-]	APOBEC3A inh 44.1 | APOBEC3A confirm inactive | UDG ctr A3A inactive
COc1ccc(NC(=O)COc2ccc(/C=C/c3cccc[n+]3C)cc2OC)cc1	APOBEC3A inh 86.0 | APOBEC3A confirm 74.6 | UDG ctr A3A inactive
CCc1cccc(NC(=O)Cn2c3[n+](c4ccc(C(F)(F)F)cc42)CCCCC3)c1	APOBEC3A inh 61.6 | APOBEC3A confirm 78.5 | UDG ctr A3A inactive
CC(C)[C@H]1COCc2cn(nn2)CCCCC(=O)N1	none (no result: A3G deaminase, ABHD5 PLIN5 PPI, APOBEC3A inh)
Nc1nn(-c2ccccc2)nc1C(=O)OCc1ccccc1F	none (no result: FN deposit inh)
CC[n+]1ccc(C)c2cc(P(=O)(c3ccccc3)c3ccccc3)ccc21	APOBEC3A inh 63 | APOBEC3A confirm active | UDG ctr A3A inactive
CCN1C(=NCCOC)N[C@@H](c2cccc(F)c2)C(C(=O)OC)=C1C	APOBEC3A inh 59 (no result: FN deposit inh) | APOBEC3A confirm 71 | UDG ctr A3A inactive
CCOc1ccc2c(c1)[N+](C)(C)C(C)(C)C=C2C	APOBEC3A inh 78 | APOBEC3A confirm 70 | UDG ctr A3A inactive
O=C(Nc1ccc(F)cc1F)c1noc2c1CCC2	APOBEC3A inh 49.8 (no result: FN deposit inh) | APOBEC3A confirm 32.9
CCN(CC)C1=CC(=[N+]2CCCC2)CC(C)(C)C1	none
CCC(=O)Nc1ccc2c(c1)OC[C@@H](C)N(C(=O)Cc1cccnc1)C[C@@H](C)[C@@H](OC)CN(C)C2=O	none (no result: A3G deaminase, ABHD5 PLIN5 PPI, APOBEC3A inh)
CN(CC(=O)Nc1cccc(F)c1)C(=O)Cn1c(=O)cnc2ccccc21	none
CC[C@H]1C/C=C\C[C@H](c2ccccc2)NC(=O)CCC(=O)N1	none (no result: A3G deaminase, ABHD5 PLIN5 PPI, APOBEC3A inh)
CC[n+]1c(C)n(-c2ccccc2)c2ccc(C(=O)OC)cc21	APOBEC3A inh 44 | APOBEC3A confirm 40 | UDG ctr A3A inactive
O=C1N[C@H](c2ccccc2)COCc2cnnn2CC[C@H]1Cc1ccc(C(F)(F)F)cc1	none (no result: A3G deaminase, ABHD5 PLIN5 PPI, APOBEC3A inh)
N#Cc1c(SCC(=O)Nc2nc3ccccc3s2)sc2c(O)cc(=O)[nH]c12	none
O=C(Oc1ccc2c(c1)OCO2)c1cc2c(s1)CCC2	APOBEC3A inh 62.4 | APOBEC3A confirm 79.5
CC1(C)CC(N2CCCC2)=CC(=[N+]2CCCCCC2)C1	APOBEC3A inh 62.4 (no result: FN deposit inh) | APOBEC3A confirm 68.2 | UDG ctr A3A inactive
CN(CC(=O)Nc1ccccc1Br)C(=O)c1cc([N+](=O)[O-])ccc1N1CCOCC1	APOBEC3A inh 42 | APOBEC3A confirm inactive
O=C(c1ccccc1Cc1ccccc1)N1CCN(S(=O)(=O)c2ccccc2[N+](=O)[O-])CC1	APOBEC3A inh 46.4 | APOBEC3A confirm inactive | UDG ctr A3A inactive
C[C@H](CO)N1C[C@H](C)[C@@H](CN(C)Cc2ccc(C(=O)Nc3ccccc3N)cc2)Oc2ccc(NC(=O)CCN3CCOCC3)cc2C1=O	none (no result: A3G deaminase, ABHD5 PLIN5 PPI, APOBEC3A inh)
CN1CCN(S(=O)(=O)c2ccc(C3CCCCC3)cc2)CC1	APOBEC3A inh 45 | APOBEC3A confirm 50 | UDG ctr A3A inactive
CCOC(=O)c1c(O)c(O)c(C(=O)OCC)n1-c1ccccc1	none
O=C(O)CN1C(=O)C2C3C=CC(C3)C2C1=O (configuration not stated)	none
COc1cccc(NC(=O)c2cccnc2)c1	none
CCC(=O)N(C)C[C@H]1Oc2ncc(-c3ccccc3OC)cc2C(=O)N([C@@H](C)CO)C[C@@H]1C	none (no result: A3G deaminase, ABHD5 PLIN5 PPI, APOBEC3A inh)
O=C(Nc1ccccc1F)N[C@@H]1CC[C@H](CC(=O)N2CCCCC2)O[C@@H]1CO	none (no result: A3G deaminase, ABHD5 PLIN5 PPI, APOBEC3A inh)
O=C(c1ccc(F)cc1)N1CC(=O)N2[C@H](C1)[C@@H](c1ccc(C#CC3CCCC3)cc1)[C@@H]2CO	none (no result: A3G deaminase, ABHD5 PLIN5 PPI, APOBEC3A inh)
COCCOC(=O)c1[nH]c2c(c1C)C(=O)CC(c1ccco1)C2 (configuration not stated)	APOBEC3A inh 56 | APOBEC3A confirm 45 | UDG ctr A3A inactive
C[C@H](CO)N1C[C@H](C)[C@H](CN(C)C(=O)c2cc(-c3ccccc3)on2)OCc2cn(nn2)CCCC1=O	none (no result: A3G deaminase, ABHD5 PLIN5 PPI, APOBEC3A inh)
COc1ccc(S(=O)(=O)N(C)C[C@H]2OCCCC[C@@H](C)Oc3ccc(NS(=O)(=O)c4ccc(Cl)cc4)cc3C(=O)N([C@H](C)CO)C[C@H]2C)cc1	none (no result: A3G deaminase, ABHD5 PLIN5 PPI, APOBEC3A inh)
CN1CCN(c2nnc(-c3ccccc3)c(-c3ccccc3)n2)CC1	APOBEC3A inh 66.0 | APOBEC3A confirm 27.0 | UDG ctr A3A inactive
O=C(NCC1COc2ccccc2O1)c1ccc(F)c(S(=O)(=O)N2CCOCC2)c1 (configuration not stated)	none
Cc1cc(C)nc(SCC(=O)N/N=C/c2cccn2-c2cccc(C(F)(F)F)c2)n1	APOBEC3A inh 42.0 | APOBEC3A confirm inactive
Cc1ccc(C(=O)COC(=O)COc2ccccc2[N+](=O)[O-])s1	none
NC(=O)c1ccc(NC(=O)COC(=O)c2cc3c(s2)CCC3)cc1	APOBEC3A inh 55 | APOBEC3A confirm 43 | UDG ctr A3A inactive
COc1cccc2c1C(=N)c1c(O)c3c(c(O)c1C2=O)CC(O)(C(C)=O)CC3OC1CC(N)C(O)C(C)O1 (configuration not stated)	none (no result: A3G deaminase, FN deposit inh, APOBEC3A inh)
Nc1ncnc(NCc2ccccc2)c1[N+](=O)[O-]	none (no result: FN deposit inh)
CC1=CC(C)C(CN(CCC[N+](C)(C)C)C(=O)Nc2ccccc2)C(C)C1 (configuration not stated)	APOBEC3A inh 58 | APOBEC3A confirm 28 | UDG ctr A3A inactive
c1ccc2oc(CCc3nc4ccccc4o3)nc2c1	none (no result: FN deposit inh)
